Measured values from ChEMBL document CHEMBL4118021, “Studies of TAK1-centered polypharmacology with novel covalent TAK1 inhibitors” (Bioorg Med Chem, 2017).
The source made the active and inactive calls. No cut-off for these calls is given here.

How the values were obtained:
[1] = target: Dual specificity mitogen-activated protein kinase kinase 2 (Homo sapiens) (UniProt P36507); experiment: Inhibition of full length human MEK2 (1 to 400 residues) expressed in mammalian expression system assessed as enzyme activity at 10 uM by KINOMEScan assay relative to control; set-up: scale not given: the % may be the effect or the level left
Dual specificity mitogen-activated protein kinase kinase 2 (Homo sapiens), sequence (P36507 whole entry, the tested form may be a part): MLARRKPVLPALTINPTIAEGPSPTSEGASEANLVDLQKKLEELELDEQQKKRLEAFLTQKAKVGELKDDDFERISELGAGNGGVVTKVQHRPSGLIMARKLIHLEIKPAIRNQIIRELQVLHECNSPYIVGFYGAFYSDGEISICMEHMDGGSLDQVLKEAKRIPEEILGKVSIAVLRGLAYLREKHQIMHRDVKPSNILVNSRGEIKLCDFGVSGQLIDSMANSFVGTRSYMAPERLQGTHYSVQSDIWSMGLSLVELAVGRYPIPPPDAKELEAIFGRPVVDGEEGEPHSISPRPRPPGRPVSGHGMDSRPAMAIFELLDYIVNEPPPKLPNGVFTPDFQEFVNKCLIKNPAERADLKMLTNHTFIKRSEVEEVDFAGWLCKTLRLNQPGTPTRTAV
In short: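 In vitro ATP-site competition binding assay (KinomeScan) across a panel of 456 kinases. Compound was tested at 1 and 10 μM. The read-out is the binding inhibition score relative to control.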

[2] = target: T1, Serine/threonine-protein kinase D2 (Homo sapiens) (UniProt Q9BZL6); experiment: Inhibition of human PRKD2 (519 to 838 residues) expressed in bacterial expression system assessed as enzyme activity at 10 uM by KINOMEScan assay relative to control; set-up: scale not given: the % may be the effect or the level left
T1 sequence (whole entry): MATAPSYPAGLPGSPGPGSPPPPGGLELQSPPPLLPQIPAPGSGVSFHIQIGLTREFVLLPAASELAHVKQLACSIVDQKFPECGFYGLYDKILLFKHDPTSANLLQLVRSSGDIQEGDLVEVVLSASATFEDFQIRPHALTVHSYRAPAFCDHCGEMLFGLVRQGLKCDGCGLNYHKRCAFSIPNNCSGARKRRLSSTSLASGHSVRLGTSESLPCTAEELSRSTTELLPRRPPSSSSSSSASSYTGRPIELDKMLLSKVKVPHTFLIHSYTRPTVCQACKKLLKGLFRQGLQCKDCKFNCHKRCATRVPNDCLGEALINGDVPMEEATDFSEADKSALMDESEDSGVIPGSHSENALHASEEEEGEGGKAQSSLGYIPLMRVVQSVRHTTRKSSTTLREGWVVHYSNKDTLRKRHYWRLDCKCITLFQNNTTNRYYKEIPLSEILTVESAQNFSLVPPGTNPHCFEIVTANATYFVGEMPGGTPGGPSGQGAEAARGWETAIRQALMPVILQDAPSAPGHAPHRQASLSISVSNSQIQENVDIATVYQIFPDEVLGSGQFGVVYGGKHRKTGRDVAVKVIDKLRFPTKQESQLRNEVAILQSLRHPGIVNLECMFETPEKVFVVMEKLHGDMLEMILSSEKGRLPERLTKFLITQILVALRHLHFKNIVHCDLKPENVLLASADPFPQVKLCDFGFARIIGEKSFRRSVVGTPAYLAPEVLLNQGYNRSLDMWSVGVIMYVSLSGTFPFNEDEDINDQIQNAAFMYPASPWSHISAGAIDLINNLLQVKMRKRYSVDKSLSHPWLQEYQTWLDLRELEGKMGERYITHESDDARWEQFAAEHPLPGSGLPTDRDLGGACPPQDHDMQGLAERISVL
In short: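 In vitro ATP-site competition binding assay across a panel of 456 kinases, with compound tested at 1 and 10 μM.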

[3] = target: T2, Aurora kinase A (Homo sapiens) (UniProt O14965); experiment: Binding affinity to AURKA in human NCI-H23 cells at 1 uM by mass spectrometry based pull down assay; type: cell-based
T2 sequence (whole entry): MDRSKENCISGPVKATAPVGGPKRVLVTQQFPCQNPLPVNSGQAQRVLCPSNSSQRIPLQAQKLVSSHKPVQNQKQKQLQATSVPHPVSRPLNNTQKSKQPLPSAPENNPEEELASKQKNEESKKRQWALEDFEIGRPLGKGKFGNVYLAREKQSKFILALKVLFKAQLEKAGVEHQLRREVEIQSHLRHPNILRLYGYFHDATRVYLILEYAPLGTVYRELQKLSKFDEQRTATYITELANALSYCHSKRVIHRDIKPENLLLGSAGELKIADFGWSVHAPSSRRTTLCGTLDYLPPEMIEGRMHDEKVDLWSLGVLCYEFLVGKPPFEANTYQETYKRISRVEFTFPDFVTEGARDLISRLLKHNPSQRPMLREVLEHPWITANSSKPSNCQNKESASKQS

[4] = target: Signal recognition particle receptor subunit beta (Homo sapiens) (UniProt Q9Y5M8); experiment: Binding affinity to SRPRB in human NCI-H358 cells at 1 uM by mass spectrometry based pull down assay; type: cell-based
Signal recognition particle receptor subunit beta (Homo sapiens), sequence (Q9Y5M8 whole entry): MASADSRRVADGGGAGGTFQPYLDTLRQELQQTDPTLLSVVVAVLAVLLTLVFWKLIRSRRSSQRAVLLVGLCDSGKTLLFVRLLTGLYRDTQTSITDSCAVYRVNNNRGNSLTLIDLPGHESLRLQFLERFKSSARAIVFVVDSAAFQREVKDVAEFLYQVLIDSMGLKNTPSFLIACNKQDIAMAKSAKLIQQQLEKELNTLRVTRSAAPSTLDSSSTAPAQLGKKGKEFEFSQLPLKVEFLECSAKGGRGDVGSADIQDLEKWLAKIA

[5] = target: Protein CIP2A (Homo sapiens) (UniProt Q8TCG1); experiment: Binding affinity to KIAA1524 in human NCI-H23 cells at 1 uM by mass spectrometry based pull down assay; type: cell-based
[6] = target: Fructose-bisphosphate aldolase C (Homo sapiens) (UniProt P09972); experiment: Binding affinity to ALDOC in human NCI-H358 cells at 1 uM by mass spectrometry based pull down assay; type: cell-based
Fructose-bisphosphate aldolase C (Homo sapiens), sequence (P09972 whole entry): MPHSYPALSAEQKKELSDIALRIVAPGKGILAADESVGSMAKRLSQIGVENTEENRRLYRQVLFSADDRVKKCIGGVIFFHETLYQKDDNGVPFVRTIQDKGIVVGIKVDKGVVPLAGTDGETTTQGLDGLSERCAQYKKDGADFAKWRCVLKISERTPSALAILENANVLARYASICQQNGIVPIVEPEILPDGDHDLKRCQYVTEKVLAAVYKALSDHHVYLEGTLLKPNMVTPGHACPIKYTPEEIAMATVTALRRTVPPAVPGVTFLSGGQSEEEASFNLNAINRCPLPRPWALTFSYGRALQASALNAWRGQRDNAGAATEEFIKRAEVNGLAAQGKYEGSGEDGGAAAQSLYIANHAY

[7] = target: StAR-related lipid transfer protein 7, mitochondrial (Homo sapiens) (UniProt Q9NQZ5); experiment: Binding affinity to STARD7 in human NCI-H23 cells at 1 uM by mass spectrometry based pull down assay; type: cell-based
StAR-related lipid transfer protein 7, mitochondrial (Homo sapiens), sequence (Q9NQZ5 whole entry): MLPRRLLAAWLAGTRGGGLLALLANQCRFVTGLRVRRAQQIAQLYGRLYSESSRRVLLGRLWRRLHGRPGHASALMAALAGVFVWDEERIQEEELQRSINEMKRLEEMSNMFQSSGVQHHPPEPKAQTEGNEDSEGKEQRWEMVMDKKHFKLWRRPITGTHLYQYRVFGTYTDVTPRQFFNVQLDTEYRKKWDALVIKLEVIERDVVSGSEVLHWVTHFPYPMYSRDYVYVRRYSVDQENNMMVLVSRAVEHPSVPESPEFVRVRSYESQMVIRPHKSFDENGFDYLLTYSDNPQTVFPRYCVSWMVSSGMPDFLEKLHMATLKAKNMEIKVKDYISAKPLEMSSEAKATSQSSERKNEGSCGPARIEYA

[8] = target: Cysteine and glycine-rich protein 2 (Homo sapiens) (UniProt Q16527); experiment: Binding affinity to CSRP2 in human NCI-H23 cells at 1 uM by mass spectrometry based pull down assay; type: cell-based
Cysteine and glycine-rich protein 2 (Homo sapiens), sequence (Q16527 whole entry): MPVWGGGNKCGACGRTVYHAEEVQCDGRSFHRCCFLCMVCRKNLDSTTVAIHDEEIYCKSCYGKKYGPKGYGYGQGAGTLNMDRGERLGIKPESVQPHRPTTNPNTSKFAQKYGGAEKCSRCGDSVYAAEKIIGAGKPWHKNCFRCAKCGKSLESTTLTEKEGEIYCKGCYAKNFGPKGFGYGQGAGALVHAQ

[9] = target: Probable ATP-dependent RNA helicase DDX17 (Homo sapiens) (UniProt Q92841); experiment: Binding affinity to DDX17 in human NCI-H23 cells at 1 uM by mass spectrometry based pull down assay; type: cell-based
Probable ATP-dependent RNA helicase DDX17 (Homo sapiens), sequence (Q92841 whole entry): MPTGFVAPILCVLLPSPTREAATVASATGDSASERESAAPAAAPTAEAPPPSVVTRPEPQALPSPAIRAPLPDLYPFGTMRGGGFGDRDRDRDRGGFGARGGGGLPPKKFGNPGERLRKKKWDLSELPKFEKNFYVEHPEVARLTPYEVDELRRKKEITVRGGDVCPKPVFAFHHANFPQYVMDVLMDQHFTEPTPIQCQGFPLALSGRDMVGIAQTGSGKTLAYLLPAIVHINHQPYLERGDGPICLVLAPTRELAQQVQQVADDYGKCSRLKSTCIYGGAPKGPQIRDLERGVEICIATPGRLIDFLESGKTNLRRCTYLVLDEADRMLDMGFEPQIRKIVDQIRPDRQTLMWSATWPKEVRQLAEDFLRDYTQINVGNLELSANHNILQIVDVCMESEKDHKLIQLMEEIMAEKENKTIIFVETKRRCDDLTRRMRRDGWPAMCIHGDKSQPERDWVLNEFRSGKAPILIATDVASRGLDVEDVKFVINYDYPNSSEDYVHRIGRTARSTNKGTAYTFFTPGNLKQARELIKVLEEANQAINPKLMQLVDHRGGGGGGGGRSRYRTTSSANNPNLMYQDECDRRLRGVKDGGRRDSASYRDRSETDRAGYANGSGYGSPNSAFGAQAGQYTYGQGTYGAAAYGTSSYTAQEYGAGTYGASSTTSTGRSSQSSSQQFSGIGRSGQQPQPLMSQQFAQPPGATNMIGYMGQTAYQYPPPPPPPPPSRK

[10] = target: Trifunctional enzyme subunit alpha, mitochondrial (Homo sapiens) (UniProt P40939); experiment: Binding affinity to HADHA in human NCI-H358 cells at 1 uM by mass spectrometry based pull down assay; type: cell-based
Trifunctional enzyme subunit alpha, mitochondrial (Homo sapiens), sequence (P40939 whole entry): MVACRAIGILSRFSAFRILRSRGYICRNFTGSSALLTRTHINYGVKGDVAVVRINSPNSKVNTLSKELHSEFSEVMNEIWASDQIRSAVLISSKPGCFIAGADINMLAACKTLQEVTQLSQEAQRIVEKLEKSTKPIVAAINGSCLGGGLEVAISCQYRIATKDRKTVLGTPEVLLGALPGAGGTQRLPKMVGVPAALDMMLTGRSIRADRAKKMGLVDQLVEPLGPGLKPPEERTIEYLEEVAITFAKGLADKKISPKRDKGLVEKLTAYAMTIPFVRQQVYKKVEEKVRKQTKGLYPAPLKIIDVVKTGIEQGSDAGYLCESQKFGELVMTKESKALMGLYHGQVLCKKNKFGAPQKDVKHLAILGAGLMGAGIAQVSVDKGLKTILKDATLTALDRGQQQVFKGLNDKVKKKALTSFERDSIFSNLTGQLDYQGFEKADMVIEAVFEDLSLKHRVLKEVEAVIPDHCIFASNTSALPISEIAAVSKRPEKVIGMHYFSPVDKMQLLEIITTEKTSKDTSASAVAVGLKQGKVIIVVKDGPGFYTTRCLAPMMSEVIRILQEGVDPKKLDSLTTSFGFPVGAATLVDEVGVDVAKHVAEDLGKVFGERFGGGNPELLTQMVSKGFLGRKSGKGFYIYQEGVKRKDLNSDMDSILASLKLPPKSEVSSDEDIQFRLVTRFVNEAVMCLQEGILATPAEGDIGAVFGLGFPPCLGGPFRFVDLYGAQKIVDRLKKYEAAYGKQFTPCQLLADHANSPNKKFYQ

[11] = target: T3, Dual specificity mitogen-activated protein kinase kinase 3 (Homo sapiens) (UniProt P46734); experiment: Binding affinity to MAP2K3 in human NCI-H358 cells at 1 uM by mass spectrometry based pull down assay; type: cell-based
T3 sequence (whole entry): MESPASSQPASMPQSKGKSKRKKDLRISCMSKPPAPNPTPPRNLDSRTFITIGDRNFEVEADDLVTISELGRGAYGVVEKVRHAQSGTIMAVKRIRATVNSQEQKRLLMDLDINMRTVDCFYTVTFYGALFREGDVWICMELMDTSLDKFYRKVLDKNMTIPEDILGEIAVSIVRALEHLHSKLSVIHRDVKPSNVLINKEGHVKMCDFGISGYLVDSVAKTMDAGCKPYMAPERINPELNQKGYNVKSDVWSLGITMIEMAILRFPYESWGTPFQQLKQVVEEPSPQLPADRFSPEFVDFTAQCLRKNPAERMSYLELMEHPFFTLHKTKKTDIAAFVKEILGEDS

[12] = target: Multifunctional methyltransferase subunit TRM112-like protein (Homo sapiens) (UniProt Q9UI30); experiment: Binding affinity to TRMT112 in human NCI-H23 cells at 1 uM by mass spectrometry based pull down assay; type: cell-based
Multifunctional methyltransferase subunit TRM112-like protein (Homo sapiens), sequence (Q9UI30 whole entry): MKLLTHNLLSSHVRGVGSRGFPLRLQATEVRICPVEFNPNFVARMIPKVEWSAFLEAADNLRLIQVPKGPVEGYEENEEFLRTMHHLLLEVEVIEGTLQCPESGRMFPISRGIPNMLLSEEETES

Row | Activity [3] | Activity [4] | Activity [5] | Activity [6] | Activity [7] | Activity [8] | Activity [9] | Activity [10] | Activity [11] | Activity [12] | Compound | Activity [1] [%] | Activity [2] [%]
1 |  |  |  |  |  |  |  |  |  |  | COc1cc(O)c2c(c1)/C=C/C[C@H](O)[C@H](O)C(=O)/C=C\C[C@H](C)OC2=O | 0.05 | 2.5
2 | Active | Active | Active | Active | Active | Active | Active | Active | Active | Active | C=CC(=O)Nc1ccccc1Nc1nc(Nc2ccc(N3CCN(CCOCCOCCOCCNC(=O)CCCC[C@@H]4SC[C@@H]5NC(=O)N[C@@H]54)CC3)cc2)ncc1Cl |  | 
